# Measurements pooled from the literature.
# Lines come from different studies, so protocols differ.
# CYP3A4: Cytochrome P450 3A4 (CYP3A4, Homo sapiens, UniProt P08684)
Structure (SMILES),tested on,test,system,setting,endpoint,result
COC(=O)C1CCN(C(=O)c2ccc(N(C)Cc3cnc4nc(N)nc(N)c4n3)cc2)CC1,CYP3A4,"enzyme activity, inhibitor, luciferase",,10 µM,inhibition,-17.4%
S=C(Nc1ccc2c(c1)Cc1ccccc1-2)Nc1ccc2c(c1)Cc1ccccc1-2,BHK-21,"cell growth or viability, MTT",,42 h,CC50,236 µM
NC(=O)C(NC(=O)C1CC(c2ccccc2)C1)c1ccccc1 (centres unmarked),BHK-21,"cell growth or viability, MTT",,,CC50,> 100 µM
NCCc1ccccn1,CYP3A4,"enzyme activity, inhibitor",,,IC50,5000 µM
COC(=O)C1CCN(C(=O)c2ccc(NCc3cnc4nc(N)nc(N)c4n3)cc2)CC1,CYP3A4,"enzyme activity, inhibitor, luciferase",,10 µM,inhibition,-13.4%
Cc1cc(C)nc(Nc2ncc(C(=O)NCCc3c(C)[nH]c4ccccc34)cn2)c1,,,"C57BL/6 mouse, plasma","intraperitoneal, 22 mg/kg",Cmax,1150 ng/mL
CCC[C@@](N)(CO)CCc1ccc(OCCCCCC(C)C)cc1,,,"mouse, plasma","oral, 10 mg/kg",Cmax,161 nM
O=c1[nH]cnc2c1nnn2-c1cccc(Cl)c1,BHK-21,"cell growth or viability, MTT",,,CC50,> 1000 µM
CCCCCCCC(=O)N[C@@H](CCCCN)C(=O)N[C@@H](CCCCN)C(=O)N[C@@H](C)C(=O)N[C@@H](CC(C)C)C(=O)N[C@@H](CCCCN)C(=O)N[C@@H](CC(C)C)C(=O)N[C@@H](C)C(=O)N[C@@H](CCCCN)C(=O)N[C@@H](CCCCN)C(=O)N1CCC[C@H]1C(=O)N[C@@H](CC(C)C)C(=O)N[C@@H](CCCCN)C(=O)N[C@@H](CC(C)C)C(=O)N[C@@H](CC(C)C)C(=O)N[C@@H](CCCCN)C(N)=O,,,"female CD-1 mouse, blood","intravenous, 3 mg/kg, single dose",Cmax,1420 ng/mL
O=C(O)C(F)(F)C(F)(F)C(F)(F)C(F)(F)C(F)(F)C(F)(F)C(F)(F)F,"Solute carrier organic anion transporter family member 1B1 (SLCO1B1, Homo sapiens, UniProt Q9Y6L6)","transporter uptake, substrate",CHO,"1 min, pH 7.4",Km,52.6 µM
O=C(Nc1ccc(O)cc1)c1ccccc1O,BHK-21,"cell growth or viability, MTT",,,CC50,> 1000 µM
Cc1nc2c([nH]1)c(=O)n(C)c(=O)n2Cc1ccco1,"Cytochrome P450 1A2 (CYP1A2, Homo sapiens, UniProt P05177)","enzyme activity, inhibitor","human, liver microsomes",40 µM,inhibition,71%
O=C(Nc1ncc([N+](=O)[O-])s1)c1cccs1,BHK-21,"cell growth or viability, MTT",,,CC50,> 1 µM
CCc1cc(/C(C)=N/OCc2ccc(C3CCCCC3)c(C(F)(F)F)c2)ccc1CN1CC(C(=O)O)C1,CYP3A4,"enzyme activity, inhibitor","human, liver microsomes","200 µM, 20 min, midazolam probe",inhibition,11.5%
